The values below come from ChEMBL document CHEMBL1123918, “Thromboxane synthetase inhibitors and antihypertensive agents. 4. N-[(1H-imidazol-1-yl)alkyl] derivatives of quinazoline-2,4(1H,3H)-diones, quinazolin-4(3H)-ones, and 1,2,3-benzotriazin-4(3H)-ones” (J Med Chem, 1987).

Experiment [1] addresses T1, Thromboxane-A synthase (Rattus norvegicus) (UniProt P49430).
T1 sequence (whole entry): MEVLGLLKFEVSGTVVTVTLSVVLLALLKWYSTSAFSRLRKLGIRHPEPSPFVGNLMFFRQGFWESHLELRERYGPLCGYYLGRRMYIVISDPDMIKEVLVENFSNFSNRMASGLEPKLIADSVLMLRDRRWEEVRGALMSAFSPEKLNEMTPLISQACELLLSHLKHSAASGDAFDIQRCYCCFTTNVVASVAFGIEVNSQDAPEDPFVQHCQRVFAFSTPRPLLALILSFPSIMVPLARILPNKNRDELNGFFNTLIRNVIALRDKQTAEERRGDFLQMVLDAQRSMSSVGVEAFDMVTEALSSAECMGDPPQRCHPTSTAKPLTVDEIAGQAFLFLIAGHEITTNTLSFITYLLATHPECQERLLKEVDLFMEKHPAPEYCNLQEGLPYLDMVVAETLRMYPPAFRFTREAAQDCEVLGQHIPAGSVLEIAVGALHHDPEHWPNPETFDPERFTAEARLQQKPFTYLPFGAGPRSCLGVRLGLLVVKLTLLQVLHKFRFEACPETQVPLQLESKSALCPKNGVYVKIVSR
Kind of experiment: Tested for antihypertensive activity in spontaneously hypertensive rats at 100 mg/kg peroral dosage for 2 days; A means active. It counts as functional, organism-based. Set-up: dose 100 mg/kg. A digest of the protocol:
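Male 16-week-old Okamoto SHR (mean arterial pressure about 170 mmHg) gavaged with compound suspended in 2% preboiled starch (50 mg/mL) at 100 mg/kg or less, with 0.9% NaCl load 25 mL/kg; identical second dose without saline 24 h later. Mean arterial pressure measured 28 h after first dose; one to three rats per compound.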

The target in the next experiment is T2, Thromboxane-A synthase (Rattus norvegicus, UniProt P49430).
T2 sequence (P49430 whole entry): T1 sequence (whole entry)
Description: Tested for inhibition of thromboxane synthetase from spontaneously hypertensive rats. Put shortly: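 Washed SHR platelets in oxygenated Krebs phosphate buffer pH 7.4 (4.5-6.0 X 10^4 platelets/µL) incubated with vehicle or drug 10 min at 37 °C; stopped with ice and citric acid. TXB2 measured by direct RIA. Percent inhibition is relative to vehicle controls after background subtraction. IC50 is read from a plot of inhibition vs log concentration.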

The source made the active and inactive calls. How the calls were made is not given here.

As for `Nc1ccc(Cl)cc1C(=O)NCCCn1ccnc1`, the result in experiment [1] was Active.

As for `O=c1[nH]c2c(Cl)cccc2c(=O)n1CCCCn1ccnc1`, on Thromboxane-A synthase, the IC50 (in general, the concentration that inhibits the measured activity by half) worked out at 30 nM. Besides, the outcome in experiment [1] was Active.

Consider `CC(Cn1ccnc1)Cn1c(=O)[nH]c2cc(Cl)ccc2c1=O` (stereo unspecified) [listing 1 of 2 here], for which, in experiment [1], the outcome was Active.

On to `CC(CCn1c(=O)[nH]c2ccc(Cl)cc2c1=O)n1ccnc1` (stereo unspecified), for which the IC50 at Thromboxane-A synthase was 150 nM. Also, the result in experiment [1] was Active.

In the case of `O=c1[nH]c2c(C(F)(F)F)cccc2c(=O)n1CCCCCn1ccnc1`, the IC50 on Thromboxane-A synthase was 10 nM. Also, in experiment [1], the result was Active.

`O=c1c2ccc(Cl)cc2nnn1CCCCCn1ccnc1`: the result in experiment [1] was Active.

Regarding `Nc1ccc(Cl)cc1C(=O)NCCCCCn1ccnc1`, the outcome in experiment [1] was Active.

As for `Nc1ccc(Cl)cc1C(=O)NCCCCCCCCn1ccnc1`, the result in experiment [1] was Active.

As to `Cc1ccc2[nH]c(=O)n(CCC(C)n3ccnc3)c(=O)c2c1` (stereo unspecified), the half-inhibitory concentration (IC50) against Thromboxane-A synthase turned out to be 70 nM. Moreover, the result in experiment [1] was Active.

`O=c1c2ccccc2nnn1CCCn1ccnc1` registered an IC50 on Thromboxane-A synthase of 1500 nM. Also, the outcome in experiment [1] was Active.

On to `CC(CCn1c(=O)[nH]c2ccccc2c1=O)n1ccnc1` (stereo unspecified), for which the IC50 against Thromboxane-A synthase was 700 nM. Also, the outcome in experiment [1] was Active.

As to `O=c1[nH]c2cc(Cl)ccc2c(=O)n1CCCCCCn1ccnc1`, on Thromboxane-A synthase, the IC50 is 200 nM. Besides, the result in experiment [1] was Active.

With `O=c1[nH]c2ccc(Br)cc2c(=O)n1CCCCn1ccnc1`, at Thromboxane-A synthase, the IC50 amounted to 800 nM. In experiment [1], the result was Active.

In the case of `Cc1ccc2[nH]c(=O)n(CCCCCn3ccnc3)c(=O)c2c1`, the IC50 on Thromboxane-A synthase stood at 30 nM. For the same compound, the outcome in experiment [1] was Active.

As to `CC(Cn1ccnc1)Cn1c(=O)[nH]c2cc(Cl)ccc2c1=O` (stereo unspecified) [listing 2 of 2 here], at Thromboxane-A synthase, the midpoint of inhibition, the IC50, lay at 3 nM.

Consider `O=c1c2ccccc2nnn1CCCCCCn1ccnc1`, for which it took 50 nM to reach half-maximal inhibition against Thromboxane-A synthase (IC50). The outcome in experiment [1] was Active.

In the case of `O=c1c2ccccc2nnn1CCCCn1ccnc1`, in experiment [1], the result was Active.

Take `O=c1[nH]c2c(C(F)(F)F)cccc2c(=O)n1CCCCCCn1ccnc1`: the outcome in experiment [1] was Active.

At Thromboxane-A synthase, `O=c1[nH]c2ccccc2c(=O)n1CCCCCCn1ccnc1` came in with an IC50 of 40 nM. Further, in experiment [1], the outcome was Active.

For `Cc1ccc2[nH]c(=O)n(CCCCn3ccnc3)c(=O)c2c1`, at Thromboxane-A synthase, the midpoint of inhibition, the IC50, lay at 50 nM. The outcome in experiment [1] was Active.

For `O=c1c2ccccc2ncn1CCCCCn1ccnc1`, the outcome in experiment [1] was Active.

In turn, `O=c1[nH]c2ccc(Cl)cc2c(=O)n1CCCCCn1ccnc1` gave an IC50 against Thromboxane-A synthase of 12 nM. Moreover, in experiment [1], the outcome was Active.

On Thromboxane-A synthase, `CC(CCNC(=O)c1cc(Cl)ccc1N)n1ccnc1` (stereo unspecified) showed an IC50 of 500 nM. Further, the result in experiment [1] was Active.

Consider `O=c1c2cc(Cl)ccc2nnn1CCCCCCn1ccnc1`, for which the outcome in experiment [1] was Active.

Compound `O=c1[nH]c2c(C(F)(F)F)cccc2c(=O)n1CCCCn1ccnc1` registered an IC50 at Thromboxane-A synthase of 50 nM. The result in experiment [1] was Active.

`CC(CCn1c(=O)[nH]c2c(Cl)cccc2c1=O)n1ccnc1` (stereo unspecified) had an IC50 at Thromboxane-A synthase of 1000 nM. Besides, the result in experiment [1] was Active.

For `CC(CNC(=O)c1cc(Cl)ccc1N)Cn1ccnc1` (stereo unspecified), the half-maximal inhibitory concentration (IC50) against Thromboxane-A synthase is 90 nM. For the same compound, the outcome in experiment [1] was Active.

`O=c1[nH]c2ccc(Cl)cc2c(=O)n1CCCCn1ccnc1` [listing 1 of 3 here] gave a 50% inhibitory concentration (IC50) on Thromboxane-A synthase of 7 nM.

Consider `O=c1[nH]c2cc(Cl)ccc2c(=O)n1CCCCCn1ccnc1`, for which the midpoint of inhibition at Thromboxane-A synthase, the IC50, lay at 820 nM. Further, the result in experiment [1] was Active.

`O=c1c2cc(Cl)ccc2ncn1CCCCn1ccnc1`: at Thromboxane-A synthase, the IC50 amounted to 500 nM. The result in experiment [1] was Active.

As for `Cc1ccc2nnn(CCCCCn3ccnc3)c(=O)c2c1`, in experiment [1], the result was Active.

`O=c1[nH]c2ccccc2c(=O)n1CCCCCn1ccnc1` yielded a half-maximal inhibitory concentration (IC50) against Thromboxane-A synthase of 350 nM. In experiment [1], the outcome was Active.

As for `CCc1nc2ccc(Cl)cc2c(=O)n1CCCCn1ccnc1`, the result in experiment [1] was Active.

With `O=c1c2cc(Br)ccc2nnn1CCCCn1ccnc1`, the result in experiment [1] was Active.

In the case of `O=c1c2ccccc2ncn1CCCCn1ccnc1`, the outcome in experiment [1] was Active.

For `Cc1nc2ccc(Cl)cc2c(=O)n1CCCCn1ccnc1`, in experiment [1], the result was Active.

Turning to `CC(Cn1ccnc1)Cn1cnc2ccccc2c1=O` (stereo unspecified), the result in experiment [1] was Active.

`O=c1[nH]c2ccc(Cl)cc2c(=O)n1CCCCn1ccnc1` [listing 2 of 3 here]: 2 nM corresponded to half-maximal inhibition against Thromboxane-A synthase (IC50).

`O=c1[nH]c2ccc(Cl)cc2c(=O)n1CCCCCCCn1ccnc1`: half-maximal inhibition on Thromboxane-A synthase (IC50) required 2 nM. In experiment [1], the outcome was Active.

Turning to `O=c1c2cc(Cl)ccc2ncn1CCCCCCn1ccnc1`, the result in experiment [1] was Active.

As for `Cc1ccc2ncn(CCCCn3ccnc3)c(=O)c2c1`, the IC50 on Thromboxane-A synthase came out at 350 nM. The outcome in experiment [1] was Active.

For the compound `Cc1ccc2nnn(CCCCn3ccnc3)c(=O)c2c1`, the half-inhibitory concentration (IC50) on Thromboxane-A synthase came to 60 nM. Moreover, the outcome in experiment [1] was Active.

At Thromboxane-A synthase, `CC(CCn1cnc2ccc(Cl)cc2c1=O)n1ccnc1` (stereo unspecified) returned a 50% inhibitory concentration (IC50) of 8000 nM. For the same compound, the result in experiment [1] was Active.

For `O=c1c2cc(Cl)ccc2nnn1CCCCCCCCn1ccnc1`, the outcome in experiment [1] was Active.

Turning to `O=c1[nH]c2c(Cl)cccc2c(=O)n1CCCCCn1ccnc1`, the half-maximal inhibitory concentration (IC50) at Thromboxane-A synthase was determined as 40 nM. Besides, in experiment [1], the result was Active.

Consider `O=c1[nH]c2ccc(Cl)cc2c(=O)n1CCCCn1ccnc1` [listing 3 of 3 here], for which the outcome in experiment [1] was Active.

For `O=c1[nH]c2ccc(Cl)cc2c(=O)n1CCCCCCn1ccnc1`, the half-inhibitory concentration (IC50) against Thromboxane-A synthase came out at 4 nM. In addition, in experiment [1], the outcome was Active.

Take `O=c1c2cc(Cl)ccc2nnn1CCCCn1ccnc1`: at Thromboxane-A synthase, the midpoint of inhibition, the IC50, lay at 240 nM. In experiment [1], the outcome was Active.

`Cc1ccc(N)c(C(=O)NCCC(C)n2ccnc2)c1` (stereo unspecified) gave an IC50 against Thromboxane-A synthase of 170 nM. For the same compound, the outcome in experiment [1] was Active.

`CC(Cn1ccnc1)Cn1c(=O)[nH]c2ccccc2c1=O` (stereo unspecified) returned an IC50 at Thromboxane-A synthase of 30 nM. Moreover, the result in experiment [1] was Active.

`CC(Cn1ccnc1)Cn1c(=O)[nH]c2ccc(Cl)cc2c1=O` (stereo unspecified) [listing 1 of 2 here] had a 50% inhibitory concentration (IC50) at Thromboxane-A synthase of 8 nM.

Consider `O=c1[nH]c2c(Cl)cccc2c(=O)n1CCCCCCn1ccnc1`, for which the outcome in experiment [1] was Active.

Regarding `Nc1cc(Cl)ccc1C(=O)NCCCCn1ccnc1`, in experiment [1], the result was Active.

Take `Nc1ccc(Cl)cc1C(=O)NCCCCCCn1ccnc1`: in experiment [1], the result was Active.

On to `O=c1c2cc(Cl)ccc2nnn1CCCCCn1ccnc1`, for which the result in experiment [1] was Active.

Regarding `CC(Cn1ccnc1)Cn1c(=O)[nH]c2ccc(Cl)cc2c1=O` (stereo unspecified) [listing 2 of 2 here], at Thromboxane-A synthase, the half-inhibitory concentration (IC50) came out at 10 nM.

Regarding `CC(CNC(=O)c1ccc(Cl)cc1N)Cn1ccnc1` (stereo unspecified), the outcome in experiment [1] was Active.

On Thromboxane-A synthase, `O=c1[nH]c2cc(Cl)ccc2c(=O)n1CCCCn1ccnc1` returned a half-inhibitory concentration (IC50) of 9 nM. Moreover, the result in experiment [1] was Active.

Consider `O=c1[nH]c2ccccc2c(=O)n1CCCCn1ccnc1`, for which the outcome in experiment [1] was Active.

As for `O=c1c2cc(Cl)ccc2ncn1CCCCCCCCn1ccnc1`, at Thromboxane-A synthase, the IC50 was determined as 40 nM. For the same compound, the outcome in experiment [1] was Active.

For the compound `CC(Cn1ccnc1)Cn1c(=O)[nH]c2c(C(F)(F)F)cccc2c1=O` (stereo unspecified), the concentration for half-maximal inhibition (IC50) on Thromboxane-A synthase turned out to be 400 nM. Further, in experiment [1], the result was Active.

Take `O=c1c2ccccc2ncn1CCCCCCn1ccnc1`: in experiment [1], the outcome was Active.

For `Nc1ccc(Br)cc1C(=O)NCCCCn1ccnc1`, the outcome in experiment [1] was Active.

On to `O=c1c2ccc(Cl)cc2nnn1CCCCn1ccnc1`, for which the outcome in experiment [1] was Active.
